Among the data in ChEMBL document CHEMBL1142559, “ent-halimane diterpenes and a guaiane sesquiterpene from Cladogynos orientalis” (J Nat Prod, 2005) are IC50 and MIC values, retold here.

The test system of one test is NCI-H187. Kind of test: Cytotoxicity against human NCI-H187 cells after 72 hrs by SRB assay. As to conditions: NCI-H187, 72 h. In kind it is functional, cell-based. The gist of the method:
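Small cell lung cancer NCI-H187 cells exposed at 37 °C for 72 h, then sulforhodamine B added for read-out; IC50 given in µg/mL; ellipticine as reference substance.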
(In general: The SRB assay estimates cell density from bound dye.)

Test [1] relates to Mycobacterium tuberculosis. Kind of test: Antitubercular activity against Mycobacterium tuberculosis H37Ra. Format: functional. A digest of the protocol: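 Microplate alamar blue assay with M. tuberculosis H37Ra as test organism; MIC recorded in µg/mL; isoniazid and kanamycin sulfate served as reference drugs.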

Broadly, the IC50 is the point on the concentration scale where inhibition reaches its midpoint. Low readings indicate higher potency, high ones lower potency. Usually MIC stands for the least concentration at which growth counts as inhibited. As for `COC(=O)[C@@]1(C)CC(=O)C=C2[C@@]3(C)C=C(c4ccoc4)O[C@]21CC[C@H]3C`, in the test on NCI-H187, the IC50 was under 5 µg/mL. The compound also gave an MIC in test [1] of under 12.5 µg/mL.

As for `C[C@@H]1CCC2=C(C[C@H]3C[C@]2(C)C(=O)O3)[C@@]1(C)CC(=O)c1ccoc1`, the IC50 in the test on NCI-H187 was under 5 µg/mL. The compound also came in with an MIC in test [1] of under 12.5 µg/mL.

For the compound `C[C@@H]1CCC2=C(C[C@H]3C[C@]2(C)C(=O)O3)[C@@]1(C)CCc1ccoc1`, the IC50 in the test on NCI-H187 is under 5 µg/mL. Besides, the MIC in test [1] is under 12.5 µg/mL.

In turn, `C[C@@H]1CCC2=C(CCC[C@]2(C)C(=O)O)[C@@]1(C)CCc1ccoc1` registered an IC50 in the test with NCI-H187 of under 5 µg/mL. In test [1], the MIC is under 12.5 µg/mL.
